pEC50: −log10 of the molar value. Starred links: 1 amine or outer side, 2 acyl side, 3 side chain; linkers in the order of their positions; H or OH if unused. Positions of bridges follow the written chain, without caps; N, C: chain ends. Non-standard residues stand in square brackets, D forms with d. Residues, ends and D or L forms follow the SMILES beside them. *: point of attachment. N(6-aminohexyl)Gly = O=C(CN(CCCCCCN[*:3])[*:1])[*:2]; NGly(3-aminopropyl) = O=C(CN(CCCN[*:3])[*:1])[*:2]; N(2-Aminoethyl)Gly = O=C(CN(CCN[*:3])[*:1])[*:2]; Adipoyl = O=C(CCCCC(=O)[*:2])[*:1]; Glutaryl = O=C(CCCC(=O)[*:2])[*:1]; X2 = CC(=O)NCCCN(CC(=O)[*:2])[*:1]; Gly(N(CH2)3NH2) = NCCCNCC(=O)O; Suc = O=C(CCC(=O)[*:2])[*:1]; X1 = CNC(=O)CCCCC(=O)*
Experiments:
[1] = molecular target: T1, Neuromedin-K receptor (Rattus norvegicus, UniProt P16177); assay: Effective concentration to activate Tachykinin receptor 3 in rat portal vein(RPV).
T1 sequence (P16177 whole entry): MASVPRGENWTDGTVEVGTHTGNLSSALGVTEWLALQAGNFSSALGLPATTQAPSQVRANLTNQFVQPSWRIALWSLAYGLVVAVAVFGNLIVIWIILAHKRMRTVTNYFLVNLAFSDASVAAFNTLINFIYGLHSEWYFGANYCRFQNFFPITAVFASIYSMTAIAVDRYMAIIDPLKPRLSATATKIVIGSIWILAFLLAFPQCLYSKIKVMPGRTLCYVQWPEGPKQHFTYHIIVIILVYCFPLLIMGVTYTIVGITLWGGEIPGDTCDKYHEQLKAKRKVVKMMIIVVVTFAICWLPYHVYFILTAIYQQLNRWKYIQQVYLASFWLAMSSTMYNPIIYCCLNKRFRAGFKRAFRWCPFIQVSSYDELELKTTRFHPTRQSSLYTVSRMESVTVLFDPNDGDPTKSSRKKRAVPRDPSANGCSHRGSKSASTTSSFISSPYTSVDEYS
Outline: (§1)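 Portal vein from rat killed by decapitation, mounted in a bath at 37 °C under about 0.5 g tension and equilibrated for 1 h. Peptides were then added at 20 min intervals to avoid receptor desensitization, and contractile responses were recorded.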

[2] = molecular target: Substance-P receptor (Cavia porcellus, UniProt P30547); assay: Effective concentration to activate Tachykinin receptor 1 in guinea pig ileum(GPI); format: tissue-based
Substance-P receptor, sequence (P30547 whole entry): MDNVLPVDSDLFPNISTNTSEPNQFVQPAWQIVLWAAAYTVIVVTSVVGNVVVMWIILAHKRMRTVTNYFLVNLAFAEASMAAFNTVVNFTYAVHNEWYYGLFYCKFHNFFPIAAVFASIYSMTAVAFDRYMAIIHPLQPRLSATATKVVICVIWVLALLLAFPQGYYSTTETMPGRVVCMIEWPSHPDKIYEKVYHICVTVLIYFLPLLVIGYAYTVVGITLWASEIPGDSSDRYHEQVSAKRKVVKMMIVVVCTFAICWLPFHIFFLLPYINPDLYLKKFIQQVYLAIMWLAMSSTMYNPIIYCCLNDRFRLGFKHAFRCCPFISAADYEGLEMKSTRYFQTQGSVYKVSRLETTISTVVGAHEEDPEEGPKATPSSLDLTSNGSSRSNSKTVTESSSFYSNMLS

[3] = molecular target: T2, Substance-K receptor (Rattus norvegicus, UniProt P16610); assay: Effective concentration to activate Tachykinin receptor 2 in rat vas deferens(RVD)
T2 sequence (P16610 whole entry): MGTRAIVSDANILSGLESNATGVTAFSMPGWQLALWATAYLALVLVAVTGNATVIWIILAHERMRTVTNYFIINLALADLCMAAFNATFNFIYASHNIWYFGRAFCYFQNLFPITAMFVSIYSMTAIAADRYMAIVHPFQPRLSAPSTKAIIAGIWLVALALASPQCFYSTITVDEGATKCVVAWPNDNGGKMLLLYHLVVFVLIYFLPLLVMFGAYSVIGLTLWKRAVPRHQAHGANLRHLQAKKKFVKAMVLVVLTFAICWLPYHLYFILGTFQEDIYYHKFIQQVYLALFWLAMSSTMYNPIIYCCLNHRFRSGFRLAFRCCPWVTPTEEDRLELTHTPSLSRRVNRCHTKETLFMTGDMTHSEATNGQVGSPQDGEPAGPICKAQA

[4] = molecular target: T2, Substance-K receptor; assay: Effective concentration to activate Tachykinin receptor 2 in rat vas deferens (RVD)
[5] = molecular target: T1, Neuromedin-K receptor; assay: Effective concentration to activate Tachykinin receptor 3 in rat portal vein (RPV); outline: as §1

Compound | pEC50 [1] | pEC50 [2] | pEC50 [3] | pEC50 [4] | pEC50 [5]
CSCC[C@H](NC(=O)[C@H](CC(C)C)NC(=O)CN1CCCNC(=O)CCCC(=O)N[C@@H](CCCN=C(N)N)C(=O)N[C@@H](Cc2ccccc2)C(=O)N[C@@H](Cc2ccccc2)C1=O)C(N)=O (RFF[NGly(3-aminopropyl)]LM-NH2; linker N-4 via Glutaryl) | – | 7.96 | – | < 4.30 | < 5.00
CSCC[C@H](NC(=O)[C@H](CC(C)C)NC(=O)CN1CCCCCCNC(=O)CCCC(=O)N[C@@H](CCCN=C(N)N)C(=O)N[C@@H](Cc2ccccc2)C(=O)N[C@@H](Cc2ccccc2)C1=O)C(N)=O (RFF[N(6-aminohexyl)Gly]LM-NH2; linker N-4 via Glutaryl) | – | 7.22 | – | < 4.30 | 6.00
CSCC[C@H](NC(=O)[C@H](CC(C)C)NC(=O)CNC(=O)[C@H](Cc1ccccc1)N(C)C(=O)[C@H](Cc1ccccc1)NC(=O)[C@H](CC(=O)O)NC(=O)CCC(=O)O)C(N)=O [SENKTIDE] | – | 4.46 | – | < 3.70 | –
CSCC[C@H](NC(=O)[C@H](CC(C)C)NC(=O)CN(CCCN)C(=O)[C@H](Cc1ccccc1)NC(=O)[C@H](Cc1ccccc1)NC(=O)[C@H](CCCNC(=N)N)NC(C)=O)C(N)=O (Ac-RFF[Gly(N(CH2)3NH2)]LM-NH2) | – | 6.52 | – | < 4.00 | 5.70
CSCC[C@H](NC(=O)[C@H](CC(C)C)NC(=O)CN1CCCNC(=O)CCC(=O)N[C@@H](CCCN=C(N)N)C(=O)N[C@@H](Cc2ccccc2)C(=O)N[C@@H](Cc2ccccc2)C1=O)C(N)=O (RFF[NGly(3-aminopropyl)]LM-NH2; linker N-4 via Suc) | – | 6.74 | – | < 4.30 | < 5.00

Now from value to compound:

pEC50 [1] | pEC50 [2] | pEC50 [3] | pEC50 [4] | pEC50 [5] | Compound
5.70 | 6.40 | < 4.00 | – | – | CNC(=O)CCCCC(=O)N[C@@H](CCCNC(=N)N)C(=O)N[C@@H](Cc1ccccc1)C(=O)N[C@@H](Cc1ccccc1)C(=O)N(CCCNC(C)=O)CC(=O)N[C@@H](CC(C)C)C(=O)N[C@@H](CCSC)C(N)=O (X1-RFF[X2]LM-NH2)
– | 6.80 | – | < 4.30 | 6.00 | CSCC[C@H](NC(=O)[C@H](CC(C)C)NC(=O)CN1CCCCCCNC(=O)CCC(=O)N[C@@H](CCCN=C(N)N)C(=O)N[C@@H](Cc2ccccc2)C(=O)N[C@@H](Cc2ccccc2)C1=O)C(N)=O (RFF[N(6-aminohexyl)Gly]LM-NH2; linker N-4 via Suc)
– | 8.30 | – | < 3.70 | < 5.00 | CSCC[C@H](NC(=O)[C@H](CC(C)C)NC(=O)CN1CCCNC(=O)CCCCC(=O)N[C@@H](CCCN=C(N)N)C(=O)N[C@@H](Cc2ccccc2)C(=O)N[C@@H](Cc2ccccc2)C1=O)C(N)=O (RFF[NGly(3-aminopropyl)]LM-NH2; linker N-4 via Adipoyl)
– | 5.40 | – | < 4.30 | < 5.00 | CSCC[C@H](NC(=O)[C@H](CC(C)C)NC(=O)CN1CCNC(=O)CCC(=O)N[C@@H](CCCNC(=N)N)C(=O)N[C@@H](Cc2ccccc2)C(=O)N[C@@H](Cc2ccccc2)C1=O)C(N)=O (RFF[N(2-Aminoethyl)Gly]LM-NH2; linker N-4 via Suc)
– | < 5.00 | – | < 4.30 | < 5.00 | CSCC[C@H](NC(=O)[C@H](CC(C)C)NC(=O)CN1CCNC(=O)CCC(=O)NCC(=O)N[C@@H](CCCN=C(N)N)C(=O)N[C@@H](Cc2ccccc2)C(=O)N[C@@H](Cc2ccccc2)C1=O)C(N)=O (GRFF[N(2-Aminoethyl)Gly]LM-NH2; linker N-5 via Suc)
< 4.30 | 8.52 | – | < 3.70 | – | Ac-RFFPLM-NH2

— ChEMBL document CHEMBL1129266, “Synthesis and biological activity of NK-1 selective, N-backbone cyclic analogs of the C-terminal hexapeptide of substance P” (J Med Chem, 1996)
